Results collected from several papers.
Lines come from different studies, so protocols differ.
Target: Atypical kinase COQ8A, mitochondrial (COQ8A, Homo sapiens, UniProt Q8NI60)

N[C@H]1CCN(c2nccc(-c3cnn4ncccc34)n2)C1
remaining binding (binding; 1 µM): 79%

O=C(NCc1ncc(C(F)(F)F)cc1Cl)c1ccc2c(c1)C1(CCS(=O)(=O)CC1)[C@@H](C1CC1)N2S(=O)(=O)c1ccc(F)cc1
remaining binding (cell-free assay, competition with immobilised ligand; 1 µM): 90%

COc1ccnn2ncc(-c3ccnc(N(C)C)n3)c12
remaining binding (binding; 1 µM): 100%

O=C(c1ccc(Nc2ncc(Cl)c(-c3cc4ccccc4s3)n2)cc1)N1CCC(N2CCCC2)CC1
remaining binding (binding, competition with immobilised ligand; 1 µM): 78%

CNC(=O)[C@@H]1CC[C@@H](n2c(-c3ccc4cnccc4c3)nc3ccc(C(=O)NCc4cccc(C(N)=O)c4)cc32)C1
remaining binding (binding, competition with immobilised ligand; 1 µM): 100%

C[C@H](c1ccnc(Nc2nc3ccc(-c4cc(N(C)C)ncn4)cc3[nH]2)c1)N1CCN(C(=O)CC(F)(F)F)CC1
remaining binding (cell-free assay, competition with immobilised ligand; 0.1 µM): 100%

O=C(NCC1CCOCC1)c1n[nH]cc1NC(=O)c1c(F)cccc1F
remaining binding (binding, competition with immobilised ligand; 1 µM): 86%

COc1ncc2cc3ccccc3nc2c1C#N
remaining binding (cell-free assay, competition with immobilised ligand; 5 µM): 96%

C[C@@H](c1ccc(-n2cnc3c(N)ncnc32)cc1)N1CCc2nn(C)c(Cc3ccccc3)c2C1=O
remaining binding (binding, competition with immobilised ligand; 0.1 µM): 84%

NS(=O)(=O)c1cc(NC(=O)C2(c3ccccc3Cl)CC2)ccc1Oc1cccc(Cl)c1
remaining binding (cell-free assay, competition with immobilised ligand; 1 µM): 100%

CC1CCCN1c1nccc(-c2cnn3ncccc23)n1 (stereo not drawn)
remaining binding (binding; 1 µM): 100%

CCC(=O)N[C@@H]1CC[C@H](C(=O)N(C)c2ccc(-c3nc4ccccc4o3)cc2)C1
remaining binding (cell-free assay, competition with immobilised ligand; 1 µM): 99%

CN(C)c1nccc(-c2cnc3ncccn23)n1
remaining binding (binding; 1 µM): 100%

O=C(NCCCN1CCOCC1)c1ccc(Nc2nccc(-c3cc4ccccc4s3)n2)cc1
remaining binding (binding, competition with immobilised ligand; 1 µM): 90%

COc1cnc(Nc2cccc(S(N)(=O)=O)c2)nc1N1CCN(c2ccccc2)C(=O)C1
remaining binding (binding, competition with immobilised ligand; 1 µM): 100%

O=C(c1ccc(Nc2ncc(Cl)c(-c3ccc(Cl)s3)n2)cc1)N1CCC(N2CCCC2)CC1
remaining binding (binding, competition with immobilised ligand; 1 µM): 100%

c1cncc(-c2cccc(Nc3nccc(NC4CCCCC4)n3)c2)c1
remaining binding (binding, competition with immobilised ligand; 10 µM): 81%

CN(C)c1ncc(F)c(-c2cnn3ncccc23)n1
remaining binding (binding; 1 µM): 96%

Cc1nc(Cc2cccc(C(F)(F)F)c2)sc1-c1ccc(C(N)=O)nc1
remaining binding (cell-free assay, competition with immobilised ligand; 1 µM): 62%

Nc1ncc2c(n1)-c1c([nH]c3ccc(C#CC4CC4)cc13)CCCC2
remaining binding (binding, competition with immobilised ligand; 1 µM): 96%

O=c1nc(-c2ccccn2)sc2ccccc12
remaining binding (cell-free assay, competition with immobilised ligand; 1 µM): 88%

C[C@H]1CCN(c2nccc(-c3cnn4ncccc34)n2)C1
remaining binding (binding; 1 µM): 100%

O=C(N[C@H]1CCCCC/C=C\C2C[C@@]2(C(=O)O)NC(=O)[C@@H]2C[C@@H](Oc3ccncc3)CN2C1=O)OC1CCCC1 (stereo partly drawn)
remaining binding (binding, competition with immobilised ligand; 1 µM): 90%

C[C@@H]1CN(c2ccc3ncc(-c4ccc5[nH]nc(C6CC6)c5c4)n3n2)C[C@H](C)O1
remaining binding (binding, competition with immobilised ligand; 0.5 µM): 100%
